Data reported in ChEMBL document CHEMBL3856209, “Novel pyrazolopyridine derivatives as potential angiogenesis inhibitors: Synthesis, biological evaluation and transcriptome-based mechanistic analysis” (Eur J Med Chem, 2016).
Calls of active or inactive are those of the source. No cut-off for these calls is given here.

Assays:
HUVEC [1] = assay: Antiangiogenic activity in HUVEC assessed as inhibition of VEGF-165-induced tube formation at 0.2 to 2 uM after 24 hrs by matrigel assay; type: functional, cell-based; settings: Homo sapiens
Summary of the method: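 HUVEC seeded at 2×10^4 cells/well on growth factor-reduced Matrigel after pre-starvation, then given compound or vehicle (up to 0.1% v/v DMSO), with or without VEGF-165, for 24 h. Fixed in ice-cold ethanol and stained with haematoxylin-eosin. Tube-like structures counted in at least 5 fields/well and expressed as % of vehicle control; replicates from two independent experiments.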

HUVEC [2] = assay: Effect on CALD1 gene expression in serum-starved HUVEC after 6 hrs by microarray analysis relative to control; type: functional, Homo sapiens
Summary of the method: (§1)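 Serum-starved confluent HUVEC treated with 2 μM compound or DMSO in 2.5% FBS for 6 h or 24 h; RNA hybridized to Illumina Human-HT12 arrays. Data background-corrected, vst-transformed and rsn-normalized. Differential probes called by moderated paired t-test (limma) at p < 0.05 and log2 fold change >|0.5| vs DMSO.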

HUVEC [3] = assay: Effect on ERAP2 gene expression in serum-starved HUVEC after 6 hrs by microarray analysis relative to control; type: functional, Homo sapiens
Summary of the method: (§2)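 Confluent, serum-starved HUVEC (pooled from 3–5 donors, passage ≤4) treated with 2 μM compound or vehicle with 2.5% FBS for 6 h or 24 h. Total RNA hybridized to Illumina Human-HT12 arrays. Data were background-corrected, vst-transformed and rsn-normalized. Hits called by moderated paired t-test versus DMSO-treated cells, p < 0.05 and log2 fold change >|0.5|.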

HUVEC [4] = assay: Effect on GNG12 gene expression in serum-starved HUVEC after 6 hrs by microarray analysis relative to control; type: functional, Homo sapiens; summary of the method: as §2
HUVEC [5] = assay: Effect on KIFC1 gene expression in serum-starved HUVEC after 6 hrs by microarray analysis relative to control; type: functional, Homo sapiens
Summary of the method: (§3)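 Serum-starved confluent HUVEC (pooled from 3–5 donors, passage ≤4) were treated with 2 μM compound or vehicle in 2.5% FBS for 6 h or 24 h, and total RNA was isolated. Hybridization was on Illumina Human-HT12. Data were processed with bgAdjust, vst and rsn normalization. Changes versus DMSO were called by moderated paired t-test at p < 0.05 and |log2 fold change| > 0.5.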

HUVEC [6] = assay: Effect on PTTG1 gene expression in serum-starved HUVEC after 6 hrs by microarray analysis relative to control; type: functional, Homo sapiens; summary of the method: as §3
HUVEC [7] = assay: Effect on PTTG3P gene expression in serum-starved HUVEC after 6 hrs by microarray analysis relative to control; type: functional, Homo sapiens
Summary of the method: (§4)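 Confluent serum-starved HUVEC (primary, pooled from 3–5 donors, passage ≤4) treated with 2 μM compound or DMSO vehicle in 2.5% FBS for 6 h or 24 h. Total RNA hybridized to Illumina Human-HT12 arrays, background-corrected, vst-transformed and rsn-normalized. Differential expression versus DMSO by moderated paired t-test (p < 0.05, |log2 fold change| > 0.5).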

HUVEC [8] = assay: Effect on RNVU1-7 gene expression in serum-starved HUVEC after 6 hrs by microarray analysis relative to control; type: functional, Homo sapiens; summary of the method: as §4
HUVEC [9] = assay: Effect on SPC24 gene expression in serum-starved HUVEC after 6 hrs by microarray analysis relative to control; type: functional, Homo sapiens; summary of the method: as §4
HUVEC [10] = assay: Effect on UBE2C gene expression in serum-starved HUVEC after 6 hrs by microarray analysis relative to control; type: functional, Homo sapiens; summary of the method: as §4
HUVEC [11] = assay: Effect on ZWINT gene expression in serum-starved HUVEC after 6 hrs by microarray analysis relative to control; type: functional, Homo sapiens; summary of the method: as §3
HUVEC [12] = assay: Effect on ASPM gene expression in serum-starved HUVEC after 24 hrs by microarray analysis relative to control; type: functional, Homo sapiens; summary of the method: as §1
HUVEC [13] = assay: Effect on BIRC5 gene expression in serum-starved HUVEC after 24 hrs by microarray analysis relative to control; type: functional, Homo sapiens; summary of the method: as §1
HUVEC [14] = assay: Effect on CALD1 gene expression in serum-starved HUVEC after 24 hrs by microarray analysis relative to control; type: functional, Homo sapiens; summary of the method: as §1
HUVEC [15] = assay: Effect on CCNB2 gene expression in serum-starved HUVEC after 24 hrs by microarray analysis relative to control; type: functional, Homo sapiens; summary of the method: as §1
HUVEC [16] = assay: Effect on CDC20 gene expression in serum-starved HUVEC after 24 hrs by microarray analysis relative to control; type: functional, Homo sapiens; summary of the method: as §1
HUVEC [17] = assay: Effect on CENPA gene expression in serum-starved HUVEC after 24 hrs by microarray analysis relative to control; type: functional, Homo sapiens; summary of the method: as §1
HUVEC [18] = assay: Effect on ERAP2 gene expression in serum-starved HUVEC after 24 hrs by microarray analysis relative to control; type: functional, Homo sapiens; summary of the method: as §2
HUVEC [19] = assay: Effect on KIFC1 gene expression in serum-starved HUVEC after 24 hrs by microarray analysis relative to control; type: functional, Homo sapiens; summary of the method: as §3
HUVEC [20] = assay: Effect on PTTG1 gene expression in serum-starved HUVEC after 24 hrs by microarray analysis relative to control; type: functional, Homo sapiens; summary of the method: as §4
HUVEC [21] = assay: Effect on PTTG3P gene expression in serum-starved HUVEC after 24 hrs by microarray analysis relative to control; type: functional, Homo sapiens; summary of the method: as §3
HUVEC [22] = assay: Effect on RNA28S5 gene expression in serum-starved HUVEC after 24 hrs by microarray analysis relative to control; type: functional, Homo sapiens; summary of the method: as §3
HUVEC [23] = assay: Effect on RNVU1-18 gene expression in serum-starved HUVEC after 24 hrs by microarray analysis relative to control; type: functional, Homo sapiens; summary of the method: as §4
HUVEC [24] = assay: Effect on RNVU1-7 gene expression in serum-starved HUVEC after 24 hrs by microarray analysis relative to control; type: functional, Homo sapiens; summary of the method: as §4
HUVEC [25] = assay: Effect on SPC24 gene expression in serum-starved HUVEC after 24 hrs by microarray analysis relative to control; type: functional, Homo sapiens; summary of the method: as §4
HUVEC [26] = assay: Effect on UBE2C gene expression in serum-starved HUVEC after 24 hrs by microarray analysis relative to control; type: functional, Homo sapiens; summary of the method: as §4
HUVEC [27] = assay: Effect on DLC1 gene expression in serum-starved HUVEC after 6 hrs by microarray analysis relative to control; type: functional, Homo sapiens; summary of the method: as §2
HUVEC [28] = assay: Effect on DLC1 gene expression in serum-starved HUVEC after 24 hrs by microarray analysis relative to control; type: functional, Homo sapiens; summary of the method: as §2
HUVEC [29] = assay: Effect on MSMP gene expression in serum-starved HUVEC after 6 hrs by microarray analysis relative to control; type: functional, Homo sapiens; summary of the method: as §3
HUVEC [30] = assay: Effect on MSMP gene expression in serum-starved HUVEC after 24 hrs by microarray analysis relative to control; type: functional, Homo sapiens; summary of the method: as §3
HUVEC (Homo sapiens) [31] = assay: Antiproliferative activity against human HUVEC cells assessed as decrease in VEGF-165-induced cell growth at 0.5 to 2 uM after 24 to 48 hrs by MTT assay
HUVEC (Homo sapiens) [32] = assay: Antiproliferative activity against human HUVEC cells assessed as decrease in VEGF-165-induced cell growth at 0.5 to 2 uM after 24 to 48 hrs by CyQUANT cell proliferation assay
HUVEC [33] = assay: Effect on DLGAP5 gene expression in serum-starved HUVEC after 6 hrs by microarray analysis relative to control; type: functional, Homo sapiens; summary of the method: as §2
HUVEC [34] = assay: Effect on KIF22 gene expression in serum-starved HUVEC after 6 hrs by microarray analysis relative to control; type: functional, Homo sapiens; summary of the method: as §3
HUVEC [35] = assay: Effect on DLGAP5 gene expression in serum-starved HUVEC after 24 hrs by microarray analysis relative to control; type: functional, Homo sapiens; summary of the method: as §2
HUVEC [36] = assay: Effect on MMP1 gene expression in serum-starved HUVEC after 24 hrs by microarray analysis relative to control; type: functional, Homo sapiens; summary of the method: as §3

Structure (SMILES): COc1ccc(Cn2nc(-c3ccccc3)c3cc(Cl)nc(N4CCNCC4)c32)cc1
- inhibition (HUVEC [1]): Active
- fold change (FC) (HUVEC [2]): 0.5218
- fold change (FC) (HUVEC [3]): 0.5171
- fold change (FC) (HUVEC [4]): 0.5853
- fold change (FC) (HUVEC [5]): 0.0022
- log2FC (HUVEC [6]): -0.1057
- log2FC (HUVEC [7]): -0.1207
- log2FC (HUVEC [8]): -0.5056
- log2FC (HUVEC [9]): 0.1186
- log2FC (HUVEC [10]): -0.1374
- log2FC (HUVEC [11]): 0.1395
- log2FC (HUVEC [12]): -0.5316
- log2FC (HUVEC [13]): -0.6034
- log2FC (HUVEC [14]): 0.263
- log2FC (HUVEC [15]): -0.5884
- log2FC (HUVEC [16]): -0.6535
- log2FC (HUVEC [17]): -0.5592
- log2FC (HUVEC [18]): 0.2703
- log2FC (HUVEC [19]): -0.5682
- log2FC (HUVEC [20]): -0.6261
- log2FC (HUVEC [21]): -0.5735
- log2FC (HUVEC [22]): 0.141
- log2FC (HUVEC [23]): -0.1577
- log2FC (HUVEC [24]): -0.1037
- log2FC (HUVEC [25]): -0.732
- log2FC (HUVEC [26]): -0.5278
- log2FC (HUVEC [27]): 0.5758
- log2FC (HUVEC [28]): -0.0926
- log2FC (HUVEC [29]): -0.0237
- log2FC (HUVEC [30]): -0.6932
- Activity (HUVEC (Homo sapiens) [31]): Active
- Activity (HUVEC (Homo sapiens) [32]): Active

Structure (SMILES): COc1ccc(Cn2nc(-c3ccccc3)c3cc(Nc4ccc(N5CCN(C)CC5)cc4)nc(N4CCNCC4)c32)cc1
- inhibition (HUVEC [1]): Active
- log2FC (HUVEC [33]): 0.2579
- log2FC (HUVEC [4]): 0.6358
- log2FC (HUVEC [34]): -0.0345
- log2FC (HUVEC [35]): -0.516
- log2FC (HUVEC [36]): -0.646
- log2FC (HUVEC [22]): 0.4902
- log2FC (HUVEC [27]): 0.3681
- log2FC (HUVEC [28]): 0.5215
- log2FC (HUVEC [29]): -0.0154
- log2FC (HUVEC [30]): -0.652

Structure (SMILES): COc1ccc(Cn2nc(-c3ccccc3)c3cc(Nc4ccc(N5CCN(C)CC5)cc4)nc(N4CCN(C)CC4)c32)cc1
- inhibition (HUVEC [1]): Active
- fold change (FC) (HUVEC [2]): 0.5101
- fold change (FC) (HUVEC [33]): 0.1107
- fold change (FC) (HUVEC [3]): 0.5068
- fold change (FC) (HUVEC [34]): -0.1033
- fold change (FC) (HUVEC [5]): -0.2068
- log2FC (HUVEC [6]): -0.1804
- log2FC (HUVEC [7]): -0.2702
- log2FC (HUVEC [8]): -0.536
- log2FC (HUVEC [9]): -0.1032
- log2FC (HUVEC [10]): -0.2671
- log2FC (HUVEC [11]): -0.3223
- log2FC (HUVEC [12]): -0.6736
- log2FC (HUVEC [13]): -0.6896
- log2FC (HUVEC [14]): 0.0259
- log2FC (HUVEC [15]): -0.7404
- log2FC (HUVEC [16]): -0.9562
- log2FC (HUVEC [17]): -0.6147
- log2FC (HUVEC [35]): -0.8206
- log2FC (HUVEC [18]): 0.0121
- log2FC (HUVEC [19]): -0.6872
- log2FC (HUVEC [36]): 0.5814
- log2FC (HUVEC [20]): -0.8594
- log2FC (HUVEC [21]): -0.5177
- log2FC (HUVEC [23]): -0.0118
- log2FC (HUVEC [24]): 0.1142
- log2FC (HUVEC [25]): -0.7666
- log2FC (HUVEC [26]): -0.9349
- Activity (HUVEC (Homo sapiens) [31]): Active
- Activity (HUVEC (Homo sapiens) [32]): Active
